A selection: hits, their analogues and other compounds. The true share with any hit is near 4.2%.
Rad51 HR inh: blocks human Rad51 in homologous recombination; AID 1385; 200,000 tested, 0.085% active; hRad51 DNA strand exchange, fluorescence dequenching; inhibition, % at 10 µM;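 active = inhibition above 40% at the single screening dose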
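Material: human Rad51–ssDNA filaments; Probe or stimulus: labelled 47-mer dsDNA for strand exchange; Doses: single 10 µM dose; Incubation: 37 °C 15-min filament assembly, 30-min compound preincubation, 15-min exchange; Technique: FRET fluorescence dequenching, excitation 485 nm, emission 520 nm; Measure: Fluorescence-based percent inhibition, control- and blank-normalised; Benchmarks: plate control and blank wells.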
WT yeast gro inh: growth inhibition of WT yeast, mitochondrial fusion screen | mitochondrial fusion phenotypic screen, WT strain | inhibition, % at 10 µM | 190,000 tested, 2.1% active | AID 1362; in the data active = inhibition above about 58%; tested in S. cerevisiae
Insulin prom up: MIN6 insulin promoter up-regulation; AID 1625; 190,000 tested, 0.3% active; MIN6 insulin promoter-GFP reporter, high-content imaging; active compounds read high; z-score at 5 µM;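 active = z-score above 3 at 5 µM with at least 500 cells counted in the well; inconclusive = wells under 500 cells, flagged as cytotoxic or low count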
SKKanGAS inh: blocks kanamycin growth of S. pyogenes SKKanGAS strain | AID 1662 | inhibition, % at 7.5 µM | 300,000 tested, 1.3% active | BacTiter-Glo, 6 h;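 active = mean replicate score, as percent of positive control median, at least 50; inconclusive = mean below 50 but one replicate at or above 50; inactive = mean and every replicate below 50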;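 also: strain carries kanamycin resistance gene driven by streptokinase promoter and grows in 40 µg/ml kanamycin; loss of luminescence reflects streptokinase promoter inhibition or plain growth inhibition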
Cl transport mod: modulators of human KCC2 chloride dependent transport; Q9H2X9; KCC2 cells, thallium flux FluoZin-2 fluorescence; B-score of Tl+ flux slope (higher = more flux/activation; lower = inhibition) at 10 µM; 190,000 tested, 2.2% active; AID 1456;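 active = thallium flux slope and its plate-corrected score both differing from the plate sample mean at a set confidence after two filtering rounds, in either direction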;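 also: slope of fluorescence scaled to starting intensity during 10 to 20 s after thallium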
Target sequence (Q9H2X9 whole entry, looked up): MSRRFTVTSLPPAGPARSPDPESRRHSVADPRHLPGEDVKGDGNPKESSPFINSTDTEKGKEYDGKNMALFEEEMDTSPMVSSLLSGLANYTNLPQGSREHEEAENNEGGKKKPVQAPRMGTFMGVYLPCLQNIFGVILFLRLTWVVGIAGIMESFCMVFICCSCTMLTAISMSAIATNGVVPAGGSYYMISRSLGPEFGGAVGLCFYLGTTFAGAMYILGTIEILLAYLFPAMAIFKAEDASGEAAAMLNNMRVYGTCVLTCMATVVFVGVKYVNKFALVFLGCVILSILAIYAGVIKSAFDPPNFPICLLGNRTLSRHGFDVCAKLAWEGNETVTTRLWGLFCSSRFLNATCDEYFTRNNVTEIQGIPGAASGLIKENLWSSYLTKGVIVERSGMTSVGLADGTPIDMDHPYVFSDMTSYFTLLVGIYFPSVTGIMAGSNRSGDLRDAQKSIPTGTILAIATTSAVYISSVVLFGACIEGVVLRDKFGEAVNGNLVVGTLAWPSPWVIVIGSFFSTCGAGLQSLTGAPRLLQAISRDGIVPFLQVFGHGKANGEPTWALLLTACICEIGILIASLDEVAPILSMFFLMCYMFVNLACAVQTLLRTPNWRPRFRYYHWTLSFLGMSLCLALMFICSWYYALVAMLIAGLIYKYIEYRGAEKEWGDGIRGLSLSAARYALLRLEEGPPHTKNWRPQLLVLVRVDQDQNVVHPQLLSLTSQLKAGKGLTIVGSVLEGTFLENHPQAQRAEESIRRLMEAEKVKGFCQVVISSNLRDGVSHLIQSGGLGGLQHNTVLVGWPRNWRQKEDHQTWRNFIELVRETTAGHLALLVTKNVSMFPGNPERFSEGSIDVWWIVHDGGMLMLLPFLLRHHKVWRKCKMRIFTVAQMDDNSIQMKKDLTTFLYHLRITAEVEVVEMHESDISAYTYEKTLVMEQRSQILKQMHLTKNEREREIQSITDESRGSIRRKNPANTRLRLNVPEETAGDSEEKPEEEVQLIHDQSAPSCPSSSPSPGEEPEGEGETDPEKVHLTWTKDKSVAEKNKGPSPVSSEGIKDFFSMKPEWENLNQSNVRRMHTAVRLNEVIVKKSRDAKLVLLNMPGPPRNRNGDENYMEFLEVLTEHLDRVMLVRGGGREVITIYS
Autophagy mod: autophagy modulation, high-content screen. MEF GFP-LC3 puncta imaging; test concentration mostly 10 µM. calls only at 10 µM (by protocol). 190,000 tested, 0.98% active. AID 463193;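 active = percentage of spot-positive cells more than 3 SD above its plate mean, without a fluorescence outlier flag or 80% toxicity; inconclusive = no clear call, values can overlap the other calls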
KCC2 sec1: KCC2 (human) modulation, secondary assay; HEK293-KCC2, thallium flux, FluoZin2 fluorescence; active compounds read high; normalised thallium flux (F/F0 slope) at 10 µM; shares compounds with Cl transport mod; 3,700 tested, 15% active;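 active = thallium flux slope above the same plate's solvent-only control mean plus 3 SD; inconclusive = the two replicate wells disagree; inactive = no significant difference from solvent-only control wells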
KCC2 bumet counter: bumetanide-insensitive thallium flux in KCC2 cells with ouabain, counter-screen | shares compounds with Cl transport mod | HEK293-KCC2 + bumetanide/ouabain, thallium flux FluoZin2; active compounds read high | normalized thallium flux at 10 µM | 3,700 tested, 49% active | AID 1714;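 active = thallium entry rate above the same plate's blocked-transporter control wells by more than 3 SD; inconclusive = the two repeat wells disagree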;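 also: raw slope of fluorescence over initial fluorescence between 10 and 20 s after thallium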
KCC2 secondary2: KCC2 (human) modulation, second secondary assay; shares compounds with Cl transport mod; HEK293-KCC2, thallium flux FluoZin2 fluorescence; actives lie on both sides; F/F0 rise rate, 10–20 s post-thallium; normalized thallium flux at 10 µM; 3,700 tested, 23% active;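 active = thallium flux slope more than 3 SD above or below the plate's solvent-only control mean, mostly below; inconclusive = the two repeat wells disagreed; inactive = no significant shift from solvent-only controls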
HEK counter1: parental HEK flux effect, counter-screen | shares compounds with Cl transport mod | HEK293 parental cells, thallium flux FluoZin2, ouabain; baseline-ratio fluorescence slope, 10–20 s after thallium | thallium flux rate (normalised fluorescence) at 10 µM | 3,700 tested, 46% active;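 active = thallium flux rate significantly above the same plate's solvent-only control wells, beyond their mean plus 3 SD; inconclusive = the two replicate wells gave conflicting results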
KCC2 ouabain: KCC2 (human) modulation, ouabain retest. shares compounds with Cl transport mod. HEK293-KCC2, thallium flux FluoZin2 fluorescence; bidirectional: low = inhibitor, high = activator. raw Tl+ flux slope (below DMSO = inhibition, above = activation) at 10 µM. 3,700 tested, 48% active. AID 1717;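 active = thallium flux slope beyond 3 SD from same-plate DMSO control mean in most replicates, usually higher, sometimes lower; inconclusive = repeat tests gave conflicting results; inactive = no significant difference from controls in most replicates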;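 also: slope of initial-normalized fluorescence between seconds 10 and 20 after thallium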
HEK293 Tl flux2: counter-screen for KCC2 modulators: effect in parental HEK293 cells | shares compounds with Cl transport mod | thallium flux FluoZin-2 fluorescence slope | thallium flux slope at 10 µM | 3,700 tested, 33% active;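 active = thallium flux slope above the same plate's solvent-control mean plus 3 SD in both duplicate wells; inconclusive = duplicate wells that disagreed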;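 also: run without ouabain in cells lacking the KCC2 cotransporter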
A number is an active result; – = inactive; ? = inconclusive; · = no result shown.

SMILES	Rad51 HR inh	WT yeast gro inh	Insulin prom up	SKKanGAS inh	Cl transport mod	Autophagy mod	KCC2 sec1	KCC2 bumet counter	KCC2 secondary2	HEK counter1	KCC2 ouabain	HEK293 Tl flux2
COc1ccc(/C=C2\Sc3ccc(C(=O)NCCN4CCCCCC4)cc3N(C)C2=O)cc1	·	·	·	–	·	·	·	·	·	·	·	·
O=C(Nc1ccccc1F)c1ccc2ncsc2c1	·	·	·	–	·	·	·	·	·	·	·	·
Cc1cc(NC(=O)CS(=O)(=O)c2cn(Cc3ccccc3Cl)c3ccccc23)no1	–	–	–	–	-2.9	–	–	–	?	0.006	0.015	?
C/C(=N\NC(=S)NCc1ccccc1)c1ccc(Cl)s1	–	–	–	–	10	–	–	0.0171	–	?	0.0261	–
O=C(c1cc(COc2c(F)cccc2F)on1)N1CCc2ccccc2C1	–	–	·	–	-4.4	–	–	–	–	–	0.015	–
CCCCCCCCn1ccc(=N)cc1	–	·	–	–	–	·	·	·	·	·	·	·
Cc1cc(C)cc(Nc2ccc(C(=O)O)cc2N)c1	–	–	–	–	–	–	·	·	·	·	·	·
C=CCNCCCOc1ccc(C)cc1Br	–	–	–	–	–	–	·	·	·	·	·	·
CS(=O)(=O)Nc1ccc(-c2cc(/C=C3\SC(N)=NC3=O)c[nH]c2=O)cc1	·	·	·	–	·	·	·	·	·	·	·	·
Cc1ccc(C2CC2c2n[nH]c(=S)n2-c2cccc(Cl)c2)cc1 (centres undefined)	–	–	–	–	5.64	–	–	0.0272	–	0.011	?	–
COc1ccc(CN2CN=C(Nc3nc4ccccc4s3)NC2)cc1	–	–	–	·	-5.45	–	–	–	–	–	–	–
Cc1scc(C(=O)N/N=C/c2ccc(OC(C)C)cc2)c1C	–	–	–	–	–	–	·	·	·	·	·	·
CCCNC(=O)c1cc(S(=O)(=O)N2CCCCC2)ccc1N1CCOCC1	·	·	·	–	·	·	·	·	·	·	·	·
CCOC(=O)N1CCN(C(=S)NC(=O)c2ccc(F)cc2)CC1	–	–	–	–	4.2	–	–	0.011	–	0.013	–	0.016
COc1ccccc1NC(=O)c1ccccc1NS(=O)(=O)c1cccs1	–	–	–	–	–	–	·	·	·	·	·	·
Cc1ccc(Cn2nnc3c(=O)[nH]c(C4CCN(S(=O)(=O)c5ccc(F)cc5)CC4)nc32)cc1	·	–	–	–	-3	–	–	–	0.025	–	–	–
N#Cc1nc(-c2cccs2)oc1N1CCN(Cc2ccccc2)CC1	–	–	–	–	·	–	–	?	0.0228	–	–	–
COc1ccc(S(=O)(=O)N(CCc2ccccc2)CC(=O)O)cc1Cl	–	–	–	–	-3.8	–	–	?	0.027	–	0.017	–
O=C(NC(=S)Nc1nc(-c2cccc([N+](=O)[O-])c2)cs1)c1cc(Cl)ccc1Cl	–	–	–	–	6.1	–	–	0.011	–	0.0088	0.027	0.01
COC(=O)c1ccc2c(=O)n(-c3ccc(OC)cc3)c(=S)[nH]c2c1	·	–	–	–	8.2	–	–	0.02	–	0.012	?	–
O=[N+]([O-])c1cc(S(=O)(=O)C(F)(F)F)ccc1N1CCN(c2ccccc2)CC1	–	–	–	–	–	–	·	·	·	·	·	·
COc1ccccc1N(CC(O)COc1ccc(C)cc1)S(=O)(=O)c1ccccc1 (centres undefined)	–	–	–	–	–	–	·	·	·	·	·	·
CCN(CC)CCCOc1ccc(C)cc1Br	–	–	–	–	·	–	–	–	–	?	–	–
Cc1ccc(S(=O)(=O)N2CCC(=O)N(C(COCc3ccccc3)Cc3ccccc3)CC2)cc1 (centres undefined)	–	–	–	–	-5.9	–	–	–	?	–	0.015	–
COc1ccc(OC)c2sc(NNC(=O)COc3ccccc3)nc12	–	–	–	–	3.4	–	–	0.012	–	0.011	?	0.013
SMILES	Rad51 HR inh	WT yeast gro inh	Insulin prom up	SKKanGAS inh	Cl transport mod	Autophagy mod	KCC2 sec1	KCC2 bumet counter	KCC2 secondary2	HEK counter1	KCC2 ouabain	HEK293 Tl flux2
O=C(COc1ccccc1)NNC(=S)NC(=O)c1ccccc1	–	–	–	75	18	–	–	0.045	0.05	0.039	0.043	0.041
S=c1[nH]nc(-c2cccs2)n1/N=C/c1c(Cl)cccc1Cl	–	–	–	63	34	–	–	0.042	–	0.022	0.029	0.019
COc1ccc(C(=O)NC(=S)NCc2cccnc2)cc1Br	–	–	–	–	–	–	·	·	·	·	·	·
C/C(=N\NC(=S)NCc1ccccc1)c1ccc(C)o1	–	–	–	–	5.45	–	–	0.015	–	0.012	?	–
Cc1cc2ccccn2c1C(=O)c1cccc([N+](=O)[O-])c1	–	–	–	–	–	–	·	·	·	·	·	·
CCN(CC)S(=O)(=O)c1ccc(NC(=O)COC(=O)c2ccc(NC(=O)CC#N)cc2)cc1	–	–	–	–	–	–	·	·	·	·	·	·
CCOc1ccc(NC2c3ccccc3C(=O)N2Cc2ccco2)cc1 (centres undefined)	–	–	·	–	-4.2	·	–	–	–	0.0051	0.016	–
Cc1ccccc1OCC(=O)Nc1ccc2[nH]ncc2c1	·	·	·	–	·	·	·	·	·	·	·	·
O=C(O)c1cccc(NC2=C(Cl)C(=O)c3ccccc3C2=O)c1	–	–	–	–	–	–	·	·	·	·	·	·
C/C(=N\NC(=O)c1ccc([N+](=O)[O-])c(C)c1)c1ccccc1Cl	–	–	–	–	12	–	?	0.046	–	?	0.041	?
Cc1cc(C)c(C)c(S(=O)(=O)N2CCN(CC(=O)Nc3sccc3C#N)CC2)c1C	–	–	–	–	–	–	·	·	·	·	·	·
CCC(=O)N(CCC(Cc1ccccc1)c1ccco1)Cc1ccco1 (centres undefined)	–	–	–	–	-3.9	–	–	0.0026	–	0.0046	0.013	0.0069
Cc1nc(C(=O)NNC(=O)c2ccc(Cl)cc2)c(C(F)(F)F)o1	–	·	–	–	17	·	–	0.03	0.039	0.024	0.035	0.02
COc1ccc(S(=O)(=O)n2cccc2)cc1	·	·	·	–	·	·	·	·	·	·	·	·

Assay outcomes deposited in PubChem BioAssay by several laboratories.
